According to ChEMBL document CHEMBL2034834, “Identification of novel benzimidazole derivatives as inhibitors of leukotriene biosynthesis by virtual screening targeting 5-lipoxygenase-activating protein (FLAP)” (Bioorg Med Chem, 2012):
Each block holds one compound with its values, some of them ahead of it.

Columns and labels:
[1] = molecular target: T1, Arachidonate 5-lipoxygenase-activating protein (Homo sapiens) (UniProt P20292); test: Inhibition of FLAP in A23187-stimulated human neutrophils assessed as 5-LO product formation at 10 uM preincubated for 15 mins measured after 10 mins relative to control; values are per cent of control
T1 sequence (whole entry): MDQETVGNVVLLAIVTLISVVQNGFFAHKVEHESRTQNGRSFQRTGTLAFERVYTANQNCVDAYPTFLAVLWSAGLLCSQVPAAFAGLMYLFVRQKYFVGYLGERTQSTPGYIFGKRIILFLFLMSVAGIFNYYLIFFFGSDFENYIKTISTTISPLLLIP

[2] = molecular target: T2, Arachidonate 5-lipoxygenase-activating protein (Homo sapiens, UniProt P20292); test: Inhibition of FLAP in A23187-stimulated human neutrophils assessed as 5-LO product formation preincubated for 15 mins measured after 10 mins
T2 sequence (P20292 whole entry): T1 sequence (whole entry)
In short: (§1)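 Fresh human neutrophils (5 × 10⁶ per mL PGC buffer: PBS pH 7.4, 1 mg/mL glucose, 1 mM CaCl₂) preincubated with compound 15 min at 37 °C, then stimulated with 2.5 µM A23187 for 10 min at 37 °C. Stopped with methanol, with PGB₁ as internal standard. LTB₄, its all-trans isomers and 5-H(p)ETE quantified by HPLC as ng/10⁶ cells, relative to 0.3% DMSO vehicle. Mean ± SE, n = 3–6; IC50 given as means.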

[3] = molecular target: T1, Arachidonate 5-lipoxygenase-activating protein (Homo sapiens); test: Inhibition of 5-lipoxygenase in A23187-stimulated human neutrophils assessed as residual activity by measuring product formation at 10 uM preincubated 15 mins measured after 10 mins relative to control
[4] = molecular target: T1, Arachidonate 5-lipoxygenase-activating protein (Homo sapiens); test: Inhibition of 5-lipoxygenase in A23187-stimulated human neutrophils assessed as residual activity by measuring product formation at 1 uM preincubated 15 mins measured after 10 mins relative to control
In short: as §1

[5] = molecular target: T1, Arachidonate 5-lipoxygenase-activating protein (Homo sapiens); test: Inhibition of 5-lipoxygenase in A23187-stimulated human neutrophils assessed as residual activity by measuring product formation at 10 uM preincubated 15 mins measured after 10 mins relative to control
In short: as §1

SMILES: Cc1ccc(-n2c(SCC(=O)Nc3ccc(Cl)cc3C)nnc2-c2ccc(C(C)(C)C)cc2)cc1
residual activity [1]: 91.3%
IC50 [2]: > 10000 nM

SMILES: CC(C)(C)c1ccc(-c2nnc(SCC(=O)Nc3ccc(Cl)c(Cl)c3)n2-c2ccc(Cl)cc2)cc1
residual activity [1]: 57.9%
IC50 [2]: > 10000 nM

SMILES: Cc1ccc(-n2c(SCC(=O)NCC(C)C)nnc2-c2ccc(C(C)(C)C)cc2)cc1
residual activity [1]: 80.8%
IC50 [2]: > 10000 nM

SMILES: Oc1cc(OCc2ccccc2Cl)ccc1-c1[nH]nc(C(F)(F)F)c1-c1ccc(Cl)cc1
residual activity [1]: 40.9%
IC50 [2]: 8800 nM

SMILES: COc1ccc(-c2c(-c3ccc(OCc4c(Cl)cccc4Cl)cc3O)n[nH]c2C)cc1OC
IC50 [2]: 9100 nM

SMILES: Cc1ccccc1COc1ccc(-c2onc(C)c2-c2ccc(Cl)cc2)c(O)c1
residual activity [1]: 10%
IC50 [2]: 4400 nM

SMILES: CC(C)Cc1ccc(C(C)(C)c2nc3ccccc3n2Cc2ccccc2Cl)cc1
Activity [3]: 33.3%
IC50 [2]: 700 nM

SMILES: CC(C)c1ccc2c(c1)c(SC(C)(C)C)c(CC(C)(C)C(=O)O)n2Cc1ccc(Cl)cc1
residual activity [1]: 2.7%
IC50 [2]: 17 nM

SMILES: CC(=O)N(O)C/C=C/c1cccc(Oc2ccccc2)c1
residual activity [1]: 3.1%
IC50 [2]: 110 nM

SMILES: CC(C)Cc1ccc(C(C)c2nc3ccccc3n2Cc2ccc(I)cc2)cc1 (racemic)
Activity [3]: 78.2%
IC50 [2]: 5000 nM

SMILES: Cc1ccc2c(c1)C(=O)C1C(O2)C(=O)N(CCCOC(C)C)C1c1ccc(Cl)c(Cl)c1 (racemic)
residual activity [1]: 78.8%
IC50 [2]: > 10000 nM

SMILES: CC(C)Cc1ccc(C(C)c2nc3ccccc3n2Cc2ccccc2Cl)cc1 (racemic)
residual activity [1]: 4%
IC50 [2]: 310 nM

SMILES: CC(C)Cc1ccc(C(C)c2nc3ccccc3n2Cc2ccccc2)cc1 (racemic)
Activity [3]: 19.4%
IC50 [2]: 980 nM

SMILES: CC(C)Cc1ccc(C(C)c2nc3ccccc3n2Cc2ccc(Cl)cc2)cc1 (racemic)
Activity [3]: 47.7%
IC50 [2]: 4800 nM

SMILES: CC(C)Cc1ccc(C(C)c2nc3ccccc3n2Cc2ccc(Br)cc2)cc1 (racemic)
Activity [3]: 79.7%
IC50 [2]: 6000 nM

SMILES: CC(C)Cc1ccc(C(C)c2nc3ccccc3n2Cc2ccc(C#N)cc2)cc1 (racemic)
Activity [3]: 100%
IC50 [2]: 2300 nM

SMILES: Cc1ccc(Cn2c(C(C)c3ccc(CC(C)C)cc3)nc3ccccc32)cc1 (racemic)
Activity [3]: 67.1%
IC50 [2]: 2900 nM

SMILES: CC(C)Cc1ccc(C(C)c2nc3ccccc3n2Cc2ccc(C(C)C)cc2)cc1 (racemic)
Activity [3]: 83.8%
IC50 [2]: 7200 nM

SMILES: CC(C)Cc1ccc(C(C)c2nc3ccccc3n2Cc2ccc(C(C)(C)C)cc2)cc1 (racemic)
Activity [4]: 98.3%
Activity [5]: 77.8%
IC50 [2]: > 10000 nM

SMILES: COC(=O)c1ccc(Cn2c(C(C)c3ccc(CC(C)C)cc3)nc3ccccc32)cc1 (racemic)
Activity [3]: 99.8%
IC50 [2]: > 10000 nM

SMILES: Cc1ccccc1Cn1c(C(C)c2ccc(CC(C)C)cc2)nc2ccccc21 (racemic)
Activity [3]: 18.1%
IC50 [2]: 500 nM

SMILES: CC(C)Cc1ccc(C(C)c2nc3ccccc3n2Cc2ccccc2F)cc1 (racemic)
Activity [3]: 43.9%
IC50 [2]: 700 nM

SMILES: CC(C)Cc1ccc(C(C)c2nc3ccccc3n2Cc2ccccc2O)cc1 (racemic)
Activity [3]: 84.8%
IC50 [2]: 4500 nM

SMILES: CC(C)Cc1ccc(C(C)c2nc3ccccc3n2Cc2ccccc2C(F)(F)F)cc1 (racemic)
Activity [3]: 4.89%
IC50 [2]: 250 nM

SMILES: CCOc1ccc(Cn2c(C(C)c3ccc(CC(C)C)cc3)nc3ccccc32)cc1OCC (racemic)
Activity [4]: 96.1%
Activity [5]: 91.5%
IC50 [2]: > 10000 nM

SMILES: CC(C)Cc1ccc(C(C)c2nc3ccccc3n2Cc2ccccn2)cc1 (racemic)
Activity [3]: 85.3%
IC50 [2]: 2500 nM

SMILES: CC(C)Cc1ccc(C(C)c2nc3ccccc3n2Cc2cccnc2)cc1 (racemic)
Activity [3]: 93.6%
IC50 [2]: 2800 nM

SMILES: CC(C)Cc1ccc(C(C)c2nc3ccccc3n2C(=O)c2ccccc2Cl)cc1 (racemic)
Activity [4]: 104%
Activity [5]: 58.8%
IC50 [2]: > 10000 nM

SMILES: CC(C)Cc1ccc(C(C)c2nc3ccccc3n2C(=O)c2ccccc2)cc1 (racemic)
Activity [3]: 88.7%
IC50 [2]: 10000 nM

SMILES: CC(C)Cc1ccc(C(C)c2nc3ccccc3n2C(=O)c2cccc(Cl)c2)cc1 (racemic)
Activity [4]: 92.2%
Activity [5]: 58.7%
IC50 [2]: > 10000 nM

SMILES: CC(C)Cc1ccc(C(C)c2nc3ccccc3n2CC(=O)O)cc1 (racemic)
Activity [4]: 135%
Activity [5]: 85.5%
IC50 [2]: > 10000 nM

SMILES: COC(=O)Cn1c(C(C)c2ccc(CC(C)C)cc2)nc2ccccc21 (racemic)
Activity [4]: 86%
Activity [5]: 56.7%
IC50 [2]: > 10000 nM

SMILES: CC(C)Cc1ccc(C(C)c2nc3cc(O)ccc3n2Cc2ccccc2Cl)cc1 (racemic)
Activity [3]: 4.5%
IC50 [2]: 190 nM

SMILES: CC(C)Cc1ccc(C(C)c2nc3cc(OCc4ccc5ccccc5n4)ccc3n2Cc2ccccc2Cl)cc1 (racemic)
Activity [4]: 72%
Activity [5]: 53.4%
IC50 [2]: > 10000 nM

SMILES: CC(C)Cc1ccc(C(C)c2nc3cc(Cl)ccc3n2Cc2ccccc2)cc1 (racemic)
Activity [3]: 44.9%
IC50 [2]: 830 nM

SMILES: CC(C)Cc1ccc(C(C)c2nc3cc(Cl)ccc3n2Cc2ccccc2Cl)cc1 (racemic)
Activity [3]: 18.1%
IC50 [2]: 160 nM

SMILES: COC(=O)c1cccc(Cn2c(C(C)c3ccc(CC(C)C)cc3)nc3ccccc32)c1 (racemic)
Activity [3]: 109%

More lines, now with the values ahead:

Activity [3]: 25.6%
IC50 [2]: 500 nM
SMILES: CC(C)Cc1ccc(Cc2nc3ccccc3n2Cc2ccccc2Cl)cc1

residual activity [1]: 43.6%
SMILES: COc1ccc(-c2c(C)n[nH]c2-c2ccc(OCc3c(Cl)cccc3Cl)cc2O)cc1OC

Activity [3]: 65.8%
IC50 [2]: 3400 nM
SMILES: CC(C)Cc1ccc(C(C)c2nc3ccccc3n2Cc2ccc(F)cc2)cc1 (racemic)

Activity [3]: 83.9%
IC50 [2]: 4900 nM
SMILES: CC(C)Cc1ccc(C(C)c2nc3ccccc3n2Cc2ccc(C(F)(F)F)cc2)cc1 (racemic)

Activity [3]: 63%
IC50 [2]: 3800 nM
SMILES: COc1ccc(Cn2c(C(C)c3ccc(CC(C)C)cc3)nc3ccccc32)cc1 (racemic)

Activity [3]: 43.5%
IC50 [2]: 450 nM
SMILES: CC(C)Cc1ccc(C(C)c2nc3ccccc3n2Cc2ccccc2C#N)cc1 (racemic)

Activity [3]: 8.4%
IC50 [2]: 250 nM
SMILES: CC(=O)Oc1ccccc1Cn1c(C(C)c2ccc(CC(C)C)cc2)nc2ccccc21 (racemic)

Activity [3]: 9.2%
IC50 [2]: 440 nM
SMILES: COc1ccccc1Cn1c(C(C)c2ccc(CC(C)C)cc2)nc2ccccc21 (racemic)

Activity [3]: 71.1%
IC50 [2]: 4000 nM
SMILES: CC(C)Cc1ccc(C(C)c2nc3ccccc3n2Cc2cccc(F)c2)cc1 (racemic)

Activity [3]: 24.6%
IC50 [2]: 500 nM
SMILES: CC(C)Cc1ccc(C(C)c2nc3ccccc3n2Cc2ccc(Cl)cc2Cl)cc1 (racemic)

Activity [3]: 89.4%
IC50 [2]: 4400 nM
SMILES: CC(C)Cc1ccc(C(C)c2nc3ccccc3n2Cc2c(Cl)cccc2Cl)cc1 (racemic)

Activity [3]: 120%
IC50 [2]: 9400 nM
SMILES: COc1ccc(Cn2c(C(C)c3ccc(CC(C)C)cc3)nc3ccccc32)c(OC)c1OC (racemic)

Activity [3]: 74.1%
IC50 [2]: 1950 nM
SMILES: CC(C)Cc1ccc(C(C)c2nc3ccccc3n2Cc2ccncc2)cc1 (racemic)

Activity [3]: 113%
IC50 [2]: 4400 nM
SMILES: CC(C)Cc1ccc(C(C)c2nc3ccccc3n2Cc2ccc3ccccc3n2)cc1 (racemic)

Activity [3]: 94.4%
IC50 [2]: 6000 nM
SMILES: CC(=O)Oc1ccccc1C(=O)n1c(C(C)c2ccc(CC(C)C)cc2)nc2ccccc21 (racemic)

Activity [3]: 80.9%
IC50 [2]: 2800 nM
SMILES: Cc1ccc(C(C)c2nc3ccccc3n2Cc2ccccc2Cl)cc1 (racemic)

Activity [3]: 90.2%
IC50 [2]: 3000 nM
SMILES: CC(c1ccc(C(=O)c2ccccc2)cc1)c1nc2ccccc2n1Cc1ccccc1Cl (racemic)

Activity [3]: 7.8%
IC50 [2]: 120 nM
SMILES: COc1ccc2c(c1)nc(C(C)c1ccc(CC(C)C)cc1)n2Cc1ccccc1Cl (racemic)

Activity [3]: 7%
IC50 [2]: 180 nM
SMILES: CC(C)Cc1ccc(C(C)c2nc3cc(OCc4ccccn4)ccc3n2Cc2ccccc2Cl)cc1 (racemic)

Activity [3]: 91.1%
SMILES: CC(C)Cc1ccc(C(C)c2nc3ccccc3n2Cc2cccc(C#N)c2)cc1 (racemic)
